Source: ChEMBL document CHEMBL1126555, “6-Substituted benzimidazoles as new nonpeptide angiotensin II receptor antagonists: synthesis, biological activity, and structure-activity relationships” (J Med Chem, 1993)

What follows are compounds tested against T1, Type-1 angiotensin II receptor B (Rattus norvegicus, UniProt P29089) (assay: Inhibition of specific binding of [125I]angiotensin-II to angiotensin 1 receptor in rat lung membrane preparation). Details: not given.
T1 sequence (P29089 whole entry): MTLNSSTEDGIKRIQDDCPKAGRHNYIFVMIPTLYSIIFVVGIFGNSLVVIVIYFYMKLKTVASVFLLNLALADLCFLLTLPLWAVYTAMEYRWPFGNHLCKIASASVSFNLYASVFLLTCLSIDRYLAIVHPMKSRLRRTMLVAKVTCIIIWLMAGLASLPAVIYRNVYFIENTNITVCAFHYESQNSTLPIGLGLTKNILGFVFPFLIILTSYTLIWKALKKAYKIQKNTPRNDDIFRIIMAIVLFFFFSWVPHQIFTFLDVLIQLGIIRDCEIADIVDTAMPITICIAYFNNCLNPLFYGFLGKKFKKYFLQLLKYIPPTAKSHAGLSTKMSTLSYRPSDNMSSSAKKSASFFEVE
Assay type: cell membranes
How it was run: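 Membranes from lungs of male Wistar rats (Chbb:THOM, 200–220 g), homogenized in Tris buffer pH 7.20 and spun at 1000g, then twice at 48 000g. DMSO ≤1%. Nonspecific binding defined with 1 μM AII. Filtration, gamma counting. IC50 from nonlinear fit; Ki by Cheng–Prusoff.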

SMILES	IC50
CCCCc1nc2ccc(NC(=O)NC3CCCCC3)cc2n1Cc1ccc(-c2ccccc2-c2nn[nH]n2)cc1	21 nM
CCCc1nc2ccc(-c3nc4ccccc4n3C)cc2n1Cc1ccc(-c2ccccc2-c2nn[nH]n2)cc1	5 nM
CCCc1nc2c(C)cc(-c3ccccn3)cc2n1Cc1ccc(-c2ccccc2-c2nnn[nH]2)cc1	5 nM
CCCCc1nc2ccc(NC(=O)NC3CCCCC3)cc2n1Cc1ccc(-c2ccccc2C(=O)O)cc1	26 nM
CCCCc1nc2cccc(NC(=O)NC3CCCCC3)c2n1Cc1ccc(-c2ccccc2C(=O)O)cc1	160 nM
CCCc1nc2c(C)cc(CN(C)C)cc2n1Cc1ccc(-c2ccccc2C(=O)O)cc1	158 nM
CCCCc1nc2ccc(N(C)C(=O)NC3CCCCC3)cc2n1Cc1ccc(-c2ccccc2-c2nn[nH]n2)cc1	10 nM
CCCCc1nc2ccc(N3CCCCS3(=O)=O)cc2n1Cc1ccc(-c2ccccc2-c2nnn[nH]2)cc1	3 nM
CCCCc1nc2c(NC(=O)NC3CCCCC3)cccc2n1Cc1ccc(-c2ccccc2C(=O)O)cc1	29300 nM
CCCc1nc2ccc(-c3ccccn3)cc2n1Cc1ccc(-c2ccccc2-c2nnn[nH]2)cc1	11 nM
CCCc1nc2ccc(-c3nc4ccccc4o3)cc2n1Cc1ccc(-c2ccccc2-c2nn[nH]n2)cc1	240 nM
CCCc1nc2c(C)cc(-c3cn4ccccc4n3)cc2n1Cc1ccc(-c2ccccc2-c2nnn[nH]2)cc1	3 nM
CCCc1nc2c(C)cc(-c3nc4ccccc4n3C)cc2n1Cc1ccc(-c2ccccc2-c2nnn[nH]2)cc1	13 nM
CCCCc1nc2ccc(NC(=O)N(C)C)cc2n1Cc1ccc(-c2ccccc2-c2nn[nH]n2)cc1	8 nM
CCCCc1nc2ccc(N3CCCCC3=O)cc2n1Cc1ccc(-c2ccccc2-c2nnn[nH]2)cc1	4 nM
CCCCc1nc2ccc(N(C)C(=O)NC3CCCCC3)cc2n1Cc1ccc(-c2ccccc2C(=O)O)cc1	26 nM

Next, values leading:

IC50	SMILES
34 nM	CCCCc1nc2ccc(N3CCCCS3(=O)=O)cc2n1Cc1ccc(-c2ccccc2C(=O)O)cc1
81 nM	CCCCc1nc2ccc(N3CCCCC3=O)cc2n1Cc1ccc(-c2ccccc2C(=O)O)cc1
24 nM	CCCCc1nc2ccc(NC(=O)N(C)C)cc2n1Cc1ccc(-c2ccccc2C(=O)O)cc1
460 nM	CCCCc1nc2cc(NC(C)=O)ccc2n1Cc1ccc(-c2ccccc2C(=O)O)cc1
1700 nM	CCCCc1nc2c(N)cccc2n1Cc1ccc(-c2ccccc2C(=O)O)cc1
350 nM	CCCCc1nc(Cl)c(CO)n1Cc1ccc(-c2ccccc2C(=O)O)cc1
3 nM	CCCc1nc2ccc(-c3nc4ccccc4n3C)cc2n1Cc1ccc(-c2ccccc2C(=O)O)cc1
180 nM	CCCCc1nc2ccc(NC(C)=O)cc2n1Cc1ccc(-c2ccccc2C(=O)O)cc1
1800 nM	CCCCc1nc2cccc(NC(C)=O)c2n1Cc1ccc(-c2ccccc2C(=O)O)cc1
5700 nM	CCCCc1nc2c(NC(C)=O)cccc2n1Cc1ccc(-c2ccccc2C(=O)O)cc1
400 nM	CCCCc1nc2ccccc2n1Cc1ccc(-c2ccccc2C(=O)O)cc1
540 nM	CCCCc1nc2ccc(N)cc2n1Cc1ccc(-c2ccccc2C(=O)O)cc1
850 nM	CCCCc1nc2ccc(C)cc2n1Cc1ccc(-c2ccccc2C(=O)O)cc1
390 nM	CCCCCNc1ccc2nc(CCCC)n(Cc3ccc(-c4ccccc4C(=O)O)cc3)c2c1
160 nM	CCCCc1nc2ccc(N3CCCCC3)cc2n1Cc1ccc(-c2ccccc2C(=O)O)cc1
820 nM	CCCCc1nc2cc(N)ccc2n1Cc1ccc(-c2ccccc2C(=O)O)cc1
800 nM	CCCCc1nc2cc(NC(=O)NC3CCCCC3)ccc2n1Cc1ccc(-c2ccccc2C(=O)O)cc1
480 nM	CCCCc1nc2cccc(C)c2n1Cc1ccc(-c2ccccc2C(=O)O)cc1
1200 nM	CCCCc1nc2cc(C)ccc2n1Cc1ccc(-c2ccccc2C(=O)O)cc1
3 nM	CCCc1nc2c(C)cc(-c3nc4ccccc4n3C)cc2n1Cc1ccc(-c2ccccc2C(=O)O)cc1
86 nM	CCCCC(=O)Nc1ccc2nc(CCCC)n(Cc3ccc(-c4ccccc4C(=O)O)cc3)c2c1
33 nM	CCCCc1nc2ccc(N(C)S(=O)(=O)CCC)cc2n1Cc1ccc(-c2ccccc2C(=O)O)cc1
1200 nM	CCCCc1nc2c(C)cccc2n1Cc1ccc(-c2ccccc2C(=O)O)cc1

Each compound was assayed on Rattus norvegicus (assay: Tested for percent inhibition of AII pressor response 2 hr after i.v. administration of 0.3 mg/Kg in rats). Details: iv.
Assay type: functional

SMILES	inhibition in vivo at 0.3 mg/kg
CCCCc1nc2ccc(N3CCCCS3(=O)=O)cc2n1Cc1ccc(-c2ccccc2-c2nnn[nH]2)cc1	60%
CCCCc1nc2ccc(N3CCCCC3=O)cc2n1Cc1ccc(-c2ccccc2-c2nnn[nH]2)cc1	60%

Each compound was assayed on Rattus norvegicus (assay: Fall in mean arterial blood pressure (MABP) at 1 mg/kg po bid for 4 days after first treatment in conscious chronically-instrumented renovascular hypertensive rats). Details: not given.
Assay type: functional
How it was run: (§1)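 Male Chbb:THOM rats (140–150 g) made renovascular hypertensive by a silver clip (internal diameter 0.20 mm) on the left renal artery under pentobarbitone-sodium (50 mg/kg ip). Chronic-use pressure transmitter implanted. Conscious animals dosed orally twice daily for 4 days. Mean arterial pressure and heart rate recorded continuously at 1-h intervals over 96 h, given as mean ± SE.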

SMILES	MABP
CCCc1nc2c(C)cc(-c3nc4ccccc4n3C)cc2n1Cc1ccc(-c2ccccc2C(=O)O)cc1	42 mmHg

These compounds were tested on Rattus norvegicus (assay: Maximum fall in mean arterial blood pressure (MABP) at 1 mg/kg po bid after 4 days of treatment in conscious chronically-instrumented renovascular hypertensive rats). Details: not given.
Assay type: functional
How it was run: as §1

SMILES	MABP
CCCc1nc2c(C)cc(-c3nc4ccccc4n3C)cc2n1Cc1ccc(-c2ccccc2C(=O)O)cc1	68 mmHg
